According to ChEMBL document CHEMBL1152862, “Tetrahydrobenzo- and benzofurobenzopyrones as a new class of potential photoreagents toward DNA” (2009):
Calls of active or inactive are those of the source. The calls are words filed in the database; no cut-off is given here.

Experiments:
Bacillus subtilis [1] = assay: Antimicrobial activity against Bacillus subtilis incubated in dark for 3 hrs by disk diffusion method; format: functional
Outline: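 Nutrient agar (0.3% beef extract, 0.5% peptone, 0.1% dipotassium hydrogen phosphate, 1.5% agar) seeded with B. subtilis broth culture. Duplicate control plate kept unirradiated at 37 °C overnight in the incubator. Read-out is the size of the inhibition zones.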

Bacillus subtilis [2] = assay: Phototoxicity against Bacillus subtilis after 3 hrs irradiated with UV light by disk diffusion method; format: functional
Outline: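 B. subtilis broth culture on nutrient agar (0.3% beef extract, 0.5% peptone, 0.1% K2HPO4, 1.5% agar). Plates held in the dark at 37 °C for 3 h so compounds diffuse through the agar. Uncovered dishes then exposed to 365 nm UV for 20 min and reincubated in the dark at 37 °C overnight. Photosensitizing activity read as inhibition zones.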

Nucleic Acid = assay: Binding affinity to DNA; format: nucleic-acid assay

| Structure (SMILES) | Activity (Nucleic Acid) | inhibition zone (IZ) (Bacillus subtilis [1]) | inhibition zone (IZ) (Bacillus subtilis [2]) |
| --- | --- | --- | --- |
| COc1c2occc2cc2ccc(=O)oc12 [METHOXSALEN] |  |  | 12 mm |
| O=c1cc(-c2ccccc2)c2cc3c4c(oc3cc2o1)CCCC4 |  | 9 mm | 7 mm |
| O=c1cc(-c2ccccc2)c2ccc3oc4c(c3c2o1)CCCC4 |  |  | 5 mm |

Continued, in another order:

| Activity (Nucleic Acid) | Structure (SMILES) | inhibition zone (IZ) (Bacillus subtilis [1]) | inhibition zone (IZ) (Bacillus subtilis [2]) |
| --- | --- | --- | --- |
| Active | Cc1cc(=O)oc2ccc3oc4ccccc4c3c12 | 11 mm | 14 mm |
| Active | Cc1cc(=O)oc2cc3c(cc12)oc1ccccc13 | 12 mm | 16 mm |
| Active | O=c1cc(-c2ccccc2)c2ccc3oc4ccccc4c3c2o1 | 13 mm | 14 mm |
| Active | O=c1cc(-c2ccccc2)c2cc3c(cc2o1)oc1ccccc13 | 10 mm | 13 mm |
